Assay results published in ChEMBL document CHEMBL2424622, “Development of amino-pyrimidine inhibitors of c-Jun N-terminal kinase (JNK): kinase profiling guided optimization of a 1,2,3-benzotriazole lead” (Bioorg Med Chem Lett, 2013).

Key:
[1] = biological target: Mitogen-activated protein kinase 6 (Homo sapiens, UniProt Q16659); experiment: Competitive binding affinity to ERK3 (unknown origin) at 10 uM in presence of ATP relative to control
[2] = biological target: SRSF protein kinase 2 (Homo sapiens) (UniProt P78362); experiment: Competitive binding affinity to SRPK2 (unknown origin) at 10 uM in presence of ATP relative to control
Chain of SRSF protein kinase 2 (Homo sapiens) (P78362 whole entry, looked up): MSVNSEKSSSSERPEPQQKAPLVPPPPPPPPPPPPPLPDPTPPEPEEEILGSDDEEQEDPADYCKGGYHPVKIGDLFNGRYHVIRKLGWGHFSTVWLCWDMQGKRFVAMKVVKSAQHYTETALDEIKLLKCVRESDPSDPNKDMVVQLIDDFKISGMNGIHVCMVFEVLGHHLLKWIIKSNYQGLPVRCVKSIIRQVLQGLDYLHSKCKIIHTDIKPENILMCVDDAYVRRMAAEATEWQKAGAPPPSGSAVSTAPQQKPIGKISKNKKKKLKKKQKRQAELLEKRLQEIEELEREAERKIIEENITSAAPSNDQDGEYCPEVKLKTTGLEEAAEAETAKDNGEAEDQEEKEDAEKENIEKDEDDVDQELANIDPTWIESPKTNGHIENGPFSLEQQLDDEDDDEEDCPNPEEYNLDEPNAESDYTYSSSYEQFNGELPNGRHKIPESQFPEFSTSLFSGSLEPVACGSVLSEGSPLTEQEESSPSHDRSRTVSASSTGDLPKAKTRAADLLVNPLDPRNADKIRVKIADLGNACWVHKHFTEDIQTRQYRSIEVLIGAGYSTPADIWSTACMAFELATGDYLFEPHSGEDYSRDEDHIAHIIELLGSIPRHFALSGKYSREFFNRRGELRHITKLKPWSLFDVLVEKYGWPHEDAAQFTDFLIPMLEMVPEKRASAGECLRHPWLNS

[3] = biological target: T1, Serine/threonine-protein kinase BRSK1 (Homo sapiens) (UniProt Q8TDC3); experiment: Competitive binding affinity to BRSK1 (unknown origin) at 10 uM in presence of ATP relative to control
T1 sequence (whole entry): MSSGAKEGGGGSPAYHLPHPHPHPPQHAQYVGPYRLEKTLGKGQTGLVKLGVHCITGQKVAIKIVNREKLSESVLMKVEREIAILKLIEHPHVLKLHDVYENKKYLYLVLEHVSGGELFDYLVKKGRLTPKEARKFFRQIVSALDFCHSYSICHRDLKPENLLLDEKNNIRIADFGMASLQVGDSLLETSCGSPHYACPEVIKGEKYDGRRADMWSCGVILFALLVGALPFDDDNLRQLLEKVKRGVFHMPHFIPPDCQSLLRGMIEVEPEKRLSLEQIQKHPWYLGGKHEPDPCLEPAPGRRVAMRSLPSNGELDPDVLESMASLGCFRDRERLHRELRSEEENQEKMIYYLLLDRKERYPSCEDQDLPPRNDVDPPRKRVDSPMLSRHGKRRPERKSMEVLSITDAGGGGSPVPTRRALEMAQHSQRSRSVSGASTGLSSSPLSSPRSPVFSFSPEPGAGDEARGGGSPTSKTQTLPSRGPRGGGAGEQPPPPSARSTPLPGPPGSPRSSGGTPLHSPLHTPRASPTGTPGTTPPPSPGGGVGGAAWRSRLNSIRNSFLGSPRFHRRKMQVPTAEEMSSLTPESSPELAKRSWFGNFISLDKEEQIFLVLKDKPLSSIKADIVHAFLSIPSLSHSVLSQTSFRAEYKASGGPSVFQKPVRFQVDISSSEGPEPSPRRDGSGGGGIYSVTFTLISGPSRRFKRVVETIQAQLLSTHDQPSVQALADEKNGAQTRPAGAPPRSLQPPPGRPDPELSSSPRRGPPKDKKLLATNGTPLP

[4] = biological target: T2, Dual specificity mitogen-activated protein kinase kinase 6 (Homo sapiens) (UniProt P52564); experiment: Competitive binding affinity to MEK6 (unknown origin) at 10 uM in presence of ATP relative to control
T2 sequence (whole entry): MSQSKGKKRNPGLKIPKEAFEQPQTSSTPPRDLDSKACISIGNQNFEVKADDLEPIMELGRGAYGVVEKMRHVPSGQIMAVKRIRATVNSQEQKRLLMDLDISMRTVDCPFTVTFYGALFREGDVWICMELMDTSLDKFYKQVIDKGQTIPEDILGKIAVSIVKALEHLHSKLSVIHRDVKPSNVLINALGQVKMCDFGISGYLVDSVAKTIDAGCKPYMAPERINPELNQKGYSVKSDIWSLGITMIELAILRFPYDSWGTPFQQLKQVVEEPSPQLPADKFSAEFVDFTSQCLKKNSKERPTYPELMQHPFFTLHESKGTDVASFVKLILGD

[5] = biological target: T3, Activin receptor type-1 (Homo sapiens) (UniProt Q04771); experiment: Competitive binding affinity to ACVR1 (unknown origin) at 10 uM in presence of ATP relative to control
T3 sequence (whole entry): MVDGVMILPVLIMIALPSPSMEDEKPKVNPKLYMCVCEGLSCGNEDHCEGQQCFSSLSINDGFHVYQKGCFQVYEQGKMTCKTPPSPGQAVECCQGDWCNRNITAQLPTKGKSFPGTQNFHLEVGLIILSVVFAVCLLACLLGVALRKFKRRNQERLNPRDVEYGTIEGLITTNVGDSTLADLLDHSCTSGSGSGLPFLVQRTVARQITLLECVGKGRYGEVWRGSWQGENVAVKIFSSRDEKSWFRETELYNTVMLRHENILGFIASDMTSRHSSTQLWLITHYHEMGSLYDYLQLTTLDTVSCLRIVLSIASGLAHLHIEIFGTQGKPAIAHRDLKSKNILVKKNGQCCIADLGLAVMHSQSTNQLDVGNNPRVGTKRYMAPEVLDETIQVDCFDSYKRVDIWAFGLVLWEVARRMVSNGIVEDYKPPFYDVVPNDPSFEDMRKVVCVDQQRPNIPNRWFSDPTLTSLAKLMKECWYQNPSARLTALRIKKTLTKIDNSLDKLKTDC

[6] = biological target: Glycogen synthase kinase-3 beta (Homo sapiens, UniProt P49841); experiment: Competitive binding affinity to GSK3beta (unknown origin) at 10 uM in presence of ATP relative to control
Chain of Glycogen synthase kinase-3 beta (P49841 whole entry, looked up): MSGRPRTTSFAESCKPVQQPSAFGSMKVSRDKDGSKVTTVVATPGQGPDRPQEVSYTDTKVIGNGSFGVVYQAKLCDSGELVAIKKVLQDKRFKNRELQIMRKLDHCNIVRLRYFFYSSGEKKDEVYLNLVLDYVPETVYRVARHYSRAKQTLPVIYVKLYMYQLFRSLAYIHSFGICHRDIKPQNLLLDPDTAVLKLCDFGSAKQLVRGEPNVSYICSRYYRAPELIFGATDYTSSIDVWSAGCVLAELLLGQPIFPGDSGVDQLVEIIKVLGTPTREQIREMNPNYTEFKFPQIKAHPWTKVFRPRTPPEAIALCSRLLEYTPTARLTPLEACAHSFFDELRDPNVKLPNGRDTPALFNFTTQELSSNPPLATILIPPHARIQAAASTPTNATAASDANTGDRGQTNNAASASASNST

[7] = biological target: Tyrosine-protein kinase Srms (Homo sapiens) (UniProt Q9H3Y6); experiment: Competitive binding affinity to SRMS (unknown origin) at 10 uM in presence of ATP relative to control
Chain of Tyrosine-protein kinase Srms (Homo sapiens) (Q9H3Y6 whole entry): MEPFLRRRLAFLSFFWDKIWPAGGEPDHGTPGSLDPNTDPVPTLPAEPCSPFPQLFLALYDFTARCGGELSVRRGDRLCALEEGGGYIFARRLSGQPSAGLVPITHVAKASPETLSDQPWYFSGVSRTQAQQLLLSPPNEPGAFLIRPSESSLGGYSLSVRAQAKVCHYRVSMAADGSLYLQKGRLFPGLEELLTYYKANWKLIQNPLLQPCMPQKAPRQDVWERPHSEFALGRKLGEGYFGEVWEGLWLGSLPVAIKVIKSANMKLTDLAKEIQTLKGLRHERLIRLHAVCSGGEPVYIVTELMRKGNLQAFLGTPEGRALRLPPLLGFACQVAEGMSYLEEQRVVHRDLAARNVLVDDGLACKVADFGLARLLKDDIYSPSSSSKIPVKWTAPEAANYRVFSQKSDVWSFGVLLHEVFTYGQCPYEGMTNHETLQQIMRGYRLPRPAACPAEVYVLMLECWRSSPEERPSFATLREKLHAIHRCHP

[8] = biological target: MAP kinase-activated protein kinase 2 (Homo sapiens) (UniProt P49137); experiment: Competitive binding affinity to MAPKAPK2 (unknown origin) at 10 uM in presence of ATP relative to control
Chain of MAP kinase-activated protein kinase 2 (Homo sapiens) (P49137 whole entry, looked up): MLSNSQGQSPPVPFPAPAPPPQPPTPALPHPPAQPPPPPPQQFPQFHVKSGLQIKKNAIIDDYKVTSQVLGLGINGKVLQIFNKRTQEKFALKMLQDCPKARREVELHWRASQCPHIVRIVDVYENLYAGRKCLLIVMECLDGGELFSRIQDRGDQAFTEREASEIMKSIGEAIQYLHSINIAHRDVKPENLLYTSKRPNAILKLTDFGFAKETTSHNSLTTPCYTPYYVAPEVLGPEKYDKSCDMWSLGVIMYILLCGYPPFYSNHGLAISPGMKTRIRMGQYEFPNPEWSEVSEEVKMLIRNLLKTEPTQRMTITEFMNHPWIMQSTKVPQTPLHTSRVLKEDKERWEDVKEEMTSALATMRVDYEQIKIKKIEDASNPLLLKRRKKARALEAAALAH

[9] = biological target: Cyclin-dependent kinase 11B (Homo sapiens, UniProt P21127); experiment: Competitive binding affinity to CDC2L1 (unknown origin) at 10 uM in presence of ATP relative to control
Chain of Cyclin-dependent kinase 11B (P21127 whole entry): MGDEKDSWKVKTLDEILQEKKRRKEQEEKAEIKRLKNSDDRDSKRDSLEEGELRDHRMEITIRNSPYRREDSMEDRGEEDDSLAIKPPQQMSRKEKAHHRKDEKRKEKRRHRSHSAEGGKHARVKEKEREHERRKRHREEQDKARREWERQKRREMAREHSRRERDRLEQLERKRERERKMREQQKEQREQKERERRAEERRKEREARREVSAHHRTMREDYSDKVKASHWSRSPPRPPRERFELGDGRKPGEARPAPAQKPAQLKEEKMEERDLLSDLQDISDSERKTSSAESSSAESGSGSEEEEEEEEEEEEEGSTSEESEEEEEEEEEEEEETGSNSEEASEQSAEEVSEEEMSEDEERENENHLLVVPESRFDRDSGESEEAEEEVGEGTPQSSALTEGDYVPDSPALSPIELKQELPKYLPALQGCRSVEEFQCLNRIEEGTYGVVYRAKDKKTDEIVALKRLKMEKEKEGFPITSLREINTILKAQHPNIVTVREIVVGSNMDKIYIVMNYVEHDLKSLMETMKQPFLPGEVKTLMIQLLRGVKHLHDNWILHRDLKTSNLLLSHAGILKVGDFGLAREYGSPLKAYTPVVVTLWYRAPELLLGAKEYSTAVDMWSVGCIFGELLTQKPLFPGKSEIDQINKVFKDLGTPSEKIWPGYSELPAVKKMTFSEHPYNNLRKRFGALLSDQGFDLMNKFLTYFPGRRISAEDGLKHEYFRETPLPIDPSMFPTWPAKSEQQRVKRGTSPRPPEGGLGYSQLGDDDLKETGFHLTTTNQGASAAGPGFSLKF
How it was run: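 In vitro ATP-site competition binding format, run as one member of a diverse 128-kinase profiling panel. Each compound was tested at a single concentration across the whole panel.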

Chain of Mitogen-activated protein kinase 6 (Q16659 whole entry): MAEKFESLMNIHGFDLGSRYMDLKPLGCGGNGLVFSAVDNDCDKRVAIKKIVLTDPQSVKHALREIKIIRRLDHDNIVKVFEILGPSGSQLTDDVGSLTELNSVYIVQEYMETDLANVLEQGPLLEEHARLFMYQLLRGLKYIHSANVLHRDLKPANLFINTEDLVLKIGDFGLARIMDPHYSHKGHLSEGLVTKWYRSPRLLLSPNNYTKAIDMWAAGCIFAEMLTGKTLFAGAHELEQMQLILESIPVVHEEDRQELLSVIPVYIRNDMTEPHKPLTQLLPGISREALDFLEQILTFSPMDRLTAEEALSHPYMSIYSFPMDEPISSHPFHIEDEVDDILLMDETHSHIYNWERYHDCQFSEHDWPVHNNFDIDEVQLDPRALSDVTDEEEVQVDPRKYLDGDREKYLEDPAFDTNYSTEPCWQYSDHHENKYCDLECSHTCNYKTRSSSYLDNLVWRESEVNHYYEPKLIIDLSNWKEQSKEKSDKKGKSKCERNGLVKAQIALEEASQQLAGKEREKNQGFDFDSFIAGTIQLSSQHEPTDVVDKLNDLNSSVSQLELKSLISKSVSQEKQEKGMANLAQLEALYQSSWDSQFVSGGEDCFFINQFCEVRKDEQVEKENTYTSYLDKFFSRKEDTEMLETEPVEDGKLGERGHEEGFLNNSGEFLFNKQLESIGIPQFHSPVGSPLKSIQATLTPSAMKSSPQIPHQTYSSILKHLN

SMILES | inhibition [1] [%] | inhibition [2] [%] | inhibition [3] [%] | inhibition [4] [%] | inhibition [5] [%] | inhibition [6] [%] | inhibition [7] [%] | inhibition [8] [%] | inhibition [9] [%]
O[C@H]1CC[C@H](Nc2nccc(-n3nnc4ccccc43)n2)CC1 | 100 | < 50 | < 50 | 96 | < 50 | 100 | < 50 | < 50 | 100
CS(=O)(=O)CCCOc1cccc2c1ccn2-c1ccnc(N[C@H]2CC[C@H](C(=O)N3CCC(O)CC3)CC2)n1 | > 85 | – | – | > 85 | – | > 85 | – | – | > 85
O[C@H]1CC[C@H](Nc2nccc(-n3ncc4ccccc43)n2)CC1 | 100 | < 50 | < 50 | 90 | < 50 | 82 | < 50 | < 50 | 97
O[C@H]1CC[C@H](Nc2nccc(-c3n[nH]c4ccccc34)n2)CC1 | – | – | – | – | < 50 | – | – | – | –
O[C@H]1CC[C@H](Nc2nccc(-n3ccc4ccccc43)n2)CC1 | 99 | < 50 | < 50 | 90 | < 50 | < 50 | < 50 | < 50 | 97
